Tests used:
[1] = Plasma protein binding in human at 1000 ng/ml after 4 hrs by equilibrium dialysis method; type: ADME, cell-free; conditions: read-out: PPB
In short: (§1)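 Equilibrium dialysis of plasma (mouse, dog, human) spiked to 1000 ng/mL against PBS, 4 h at 37 °C. Buffer side extracted in triplicate with MTBE, dried, reconstituted in methanol/water 60:40, measured by LC−MS/MS.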

[2] = Oral bioavailability in BALB/c mouse at 75 mg/kg by LC-MS/MS analysis; type: ADME, organism-based; conditions: in vivo
In short: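 Male BALB/c mice (~10−12 weeks, 17−22 g) gavaged with 75 mg/kg as a suspension in 0.5% methylcellulose/0.1% Tween 80. Serial blood by cardiac puncture over 0−24 h into K3EDTA, plasma stored at −70 °C, LC−MS/MS; parameters by noncompartmental analysis.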

[3] = Plasma protein binding in mouse at 1000 ng/ml after 4 hrs by equilibrium dialysis method; type: ADME, cell-free; conditions: read-out: PPB (converted); in short: as §1
Ramos = assay: Antitumor activity against human Ramos cells xenografted in BALB/c nude mouse assessed as tumor growth inhibition at 75 mg/kg, po qd on a 2 days on and 5 days off schedule for 15 days; type: functional; conditions: read-out: GI
[4] = Half life in mouse liver microsomes at 5 uM by LC-MS/MS analysis; type: ADME, Microsome
In short: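 5 μM with mouse, rat, dog or human liver microsomes (~0.87 mg/mL), 50 mM potassium phosphate pH 7.4, NADPH regeneration system, 37 °C.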

HCT-116 = assay: Antitumor activity against human HCT116 cells xenografted in BALB/c nude mouse assessed as tumor growth inhibition at 75 mg/kg, po qd administered thrice in a week for 15 days; type: functional; conditions: HCT-116, 360 h, read-out: GI

## CN1C/C=C/CCOc2cccc(c2)-c2ccnc(n2)Nc2cccc(c2)C1 [ZOTIRACICLIB]
[1]
  fraction unbound at 4 h, 1000 ng/ml: 0.001
[2]
  bioavailability: 24%
[3]
  fraction unbound at 4 h, 1000 ng/ml: 0.006
Ramos
  inhibition in vivo at 75 mg/kg: 42%
[4]
  half-life at 5 µM: 12 min
HCT-116
  inhibition in vivo at 75 mg/kg: 82%

Source: ChEMBL document CHEMBL1944548, “Discovery of kinase spectrum selective macrocycle (16E)-14-methyl-20-oxa-5,7,14,26-tetraazatetracyclo[19.3.1.1(2,6).1(8,12)]heptacosa-1(25),2(26),3,5,8(27),9,11,16,21,23-decaene (SB1317/TG02), a potent inhibitor of cyclin dependent kinases (CDKs), Janus kinase 2 (JAK2), and fms-like tyrosine …” (J Med Chem, 2012)
